Measured values published in ChEMBL document CHEMBL5584332, “Structure and Biosynthesis of Perochalasins A-C, Open-Chain Merocytochalasans Produced by the Marine-Derived Fungus Peroneutypa sp. M16” (J Nat Prod, 2024).

Columns and labels:
Plasmodium falciparum [1] = assay: Antiplasmodial activity against drug-resistant Plasmodium falciparum Dd2; assay type: functional, organism-based
Procedure, shortened: (§1)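 In vitro asexual P. falciparum growth inhibition, reported as IC50. The strains were chloroquine-sensitive 3D7; Dd2, resistant to CQ, SDX, PYR, MQ and CYC; TM90C6B, resistant to CQ, PYR and ATO; and 3D7r_MMV848, resistant to MMV692848. A standard antimalarial served as control for each resistant strain. Values are mean ± standard deviation of two independent experiments run in triplicate.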

Plasmodium falciparum [2] = assay: Resistance index, ratio of IC50 for drug-resistant Plasmodium falciparum Dd2 to IC50 for Plasmodium falciparum 3D7; assay type: functional
Procedure, shortened: (§2)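 Resistance index computed as IC50 against the resistant strain divided by IC50 against 3D7. IC50 values are mean ± standard deviation of two independent experiments in triplicate. Resistant strains: Dd2 (CQ, SDX, PYR, MQ, CYC), TM90C6B (CQ, PYR, ATO) and 3D7r_MMV848 (MMV692848).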

Plasmodium falciparum [3] = assay: Antiplasmodial activity against Plasmodium falciparum 3D7; assay type: functional, organism-based; procedure, shortened: as §1
Plasmodium falciparum [4] = assay: Antiplasmodial activity against drug-resistant Plasmodium falciparum 3D7r_MMV848; assay type: functional, organism-based; procedure, shortened: as §1
Plasmodium falciparum [5] = assay: Antiplasmodial activity against drug-resistant Plasmodium falciparum TM90C6B; assay type: functional, organism-based; procedure, shortened: as §1
[6] = Cytotoxicity against human HepG2 cells; assay type: toxicity, cell-based
Plasmodium falciparum [7] = assay: Resistance index, ratio of IC50 for drug-resistant Plasmodium falciparum 3D7r_MMV848 to IC50 for Plasmodium falciparum 3D7; assay type: functional; procedure, shortened: as §2
Plasmodium falciparum [8] = assay: Resistance index, ratio of IC50 for drug-resistant Plasmodium falciparum TM90C6B to IC50 for Plasmodium falciparum 3D7; assay type: functional; procedure, shortened: as §2
[9] = Selectivity index, ratio of IC50 for human HepG2 cells to IC50 for Plasmodium falciparum 3D7; assay type: toxicity; settings: HepG2 cells versus Plasmodium falciparum 3D7, read-out: Ratio IC50

SMILES	IC50 (Plasmodium falciparum [1]) [µM]	Ratio IC50 (Plasmodium falciparum [2])	IC50 (Plasmodium falciparum [3]) [µM]	IC50 (Plasmodium falciparum [4]) [µM]	IC50 (Plasmodium falciparum [5]) [µM]	IC50 [6] [µM]	Ratio IC50 (Plasmodium falciparum [7])	Ratio IC50 (Plasmodium falciparum [8])	selectivity ratio [9]
CCc1nc(N)nc(N)c1-c1ccc(Cl)cc1 [PYRIMETHAMINE]	> 10	>166							
CC1=C(C)[C@H]2[C@H](Cc3ccc(O)cc3)NC(=O)[C@]23OC(=O)C/C=C(/C)C(=O)[C@@H](C)C/C=C/[C@H]3[C@@H]1O	7	1.6	4.4	4	6	> 100	0.9	1.4	> 23
CC(C)c1c(C(=O)Nc2ccccc2)c(-c2ccccc2)c(-c2ccc(F)cc2)n1CC[C@@H](O)C[C@@H](O)CC(=O)O [ATORVASTATIN]					> 1			>1428	
